Key:
Poa annua = assay: Post-emergence herbicidal activity against Poa annua assessed as growth inhibition at emulsified concentrate of 150 g/ai ha after 15 days by greenhouse test; type: functional
Method in brief: (§1)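 About 20 seeds sown 1–3 cm deep, grown at 15–30 °C and 50% RH. Monocot seedlings sprayed postemergence at the one-leaf stage with a 100 g/L emulsifiable concentrate (DMF/Tween-80) diluted in water, 150 g ai/ha. Untreated and solvent controls included. Visual rating at 15 days, three replicates.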

Amaranthus retroflexus = assay: Post-emergence herbicidal activity against Amaranthus retroflexus assessed as growth inhibition at emulsified concentrate of 150 g/ai ha after 15 days by greenhouse test; type: functional
Method in brief: (§2)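 About 20 seeds sown 1–3 cm deep, grown at 15–30 °C and 50% RH. Dicot seedlings sprayed postemergence at the two-leaf stage with a 100 g/L emulsifiable concentrate (DMF/Tween-80) diluted in water, 150 g ai/ha. Untreated and solvent controls included. Visual rating at 15 days, three replicates.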

[1] = biological target: T1, Protoporphyrinogen oxidase (Homo sapiens, UniProt P50336); assay: Inhibition of Homo sapiens (human) recombinant protoporphyrinogen oxidase expressed in Escherichia coli JM109 assessed as oxidation of protoporphyrinogen IX substrate by fluorescence assay
T1 sequence (P50336 whole entry): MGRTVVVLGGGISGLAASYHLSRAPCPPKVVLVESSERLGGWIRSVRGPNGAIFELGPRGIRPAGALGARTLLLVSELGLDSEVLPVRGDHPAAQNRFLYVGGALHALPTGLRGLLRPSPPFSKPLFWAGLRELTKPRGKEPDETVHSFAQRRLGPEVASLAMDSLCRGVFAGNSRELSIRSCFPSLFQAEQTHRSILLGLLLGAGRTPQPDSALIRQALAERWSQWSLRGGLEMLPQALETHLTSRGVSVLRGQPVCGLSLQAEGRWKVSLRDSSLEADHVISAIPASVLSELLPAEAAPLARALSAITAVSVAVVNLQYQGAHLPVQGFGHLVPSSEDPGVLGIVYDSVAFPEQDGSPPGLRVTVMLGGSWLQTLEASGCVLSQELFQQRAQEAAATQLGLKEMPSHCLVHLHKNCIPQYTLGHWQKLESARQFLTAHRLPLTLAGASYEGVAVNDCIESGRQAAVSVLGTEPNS

Digitaria sanguinalis = assay: Post-emergence herbicidal activity against Digitaria sanguinalis (hairy crabgrass) assessed as growth inhibition at emulsified concentrate of 150 g/ai ha after 15 days by greenhouse test; type: functional; method in brief: as §1
Echinochloa crus-galli = assay: Post-emergence herbicidal activity against Echinochloa crus-galli (barnyard grass) assessed as growth inhibition at emulsified concentrate of 150 g/ai ha after 15 days by greenhouse test; type: functional; method in brief: as §1
Eclipta prostrata = assay: Post-emergence herbicidal activity against Eclipta prostrata assessed as growth inhibition at emulsified concentrate of 150 g/ai ha after 15 days by greenhouse test; type: functional; method in brief: as §2
Brassica juncea = assay: Post-emergence herbicidal activity against Brassica juncea assessed as growth inhibition at emulsified concentrate of 150 g/ai ha after 15 days by greenhouse test; type: functional; method in brief: as §2

Structure (SMILES)	inhibition (INH) (Poa annua) [%]	inhibition (INH) (Amaranthus retroflexus) [%]	Ki [1] [µM]	inhibition (INH) (Digitaria sanguinalis) [%]	inhibition (INH) (Echinochloa crus-galli) [%]	inhibition (INH) (Eclipta prostrata) [%]	inhibition (INH) (Brassica juncea) [%]
CC(C)OC(=O)CSc1nc2cc(-n3nc(C(C)(C)C)oc3=O)c(Cl)cc2s1	0	50	2.17	0	0	0	0
CC(C)(C)OC(=O)CSc1nc2cc(-n3nc(C(C)(C)C)oc3=O)c(Cl)cc2s1	0	40	0.84	0	0	30	50
Cc1nn(-c2cc(NS(C)(=O)=O)c(Cl)cc2Cl)c(=O)n1C(F)F [SULFENTRAZONE]	–	100	0.72	70	75	100	100
CCOC(=O)CSc1nc2cc(-n3nc(C(C)(C)C)oc3=O)c(Cl)cc2s1	0	70	1.01	0	0	60	50
CCOC(=O)C(C)(C)Sc1nc2cc(-n3nc(C(C)(C)C)oc3=O)c(F)cc2s1	0	60	1.54	0	0	70	50
C#CCSc1nc2cc(-n3nc(C(C)(C)C)oc3=O)c(Br)cc2s1	0	40	11.1	0	0	40	40
CC(C)(C)OC(=O)CSc1nc2cc(-n3nc(C(C)(C)C)oc3=O)c(F)cc2s1	0	0	1.59	0	0	0	0
CCOC(=O)Sc1nc2cc(-n3nc(C(C)(C)C)oc3=O)c(Cl)cc2s1	0	70	0.33	0	0	40	70
C#CCSc1nc2cc(-n3nc(C(C)(C)C)oc3=O)c(Cl)cc2s1	–	–	8.61	–	–	–	–
CCOC(=O)CCCSc1nc2cc(-n3nc(C(C)(C)C)oc3=O)c(Br)cc2s1	–	–	5.83	–	–	–	–
CCOC(=O)C(C)(C)Sc1nc2cc(-n3nc(C(C)(C)C)oc3=O)c(Cl)cc2s1	0	50	1.35	0	0	50	60
CCCOC(=O)CSc1nc2cc(-n3nc(C(C)(C)C)oc3=O)c(Cl)cc2s1	0	70	0.98	0	0	0	0
C=CCSc1nc2cc(-n3nc(C(C)(C)C)oc3=O)c(F)cc2s1	0	60	15.9	0	0	40	60
CCOC(=O)CCSc1nc2cc(-n3nc(C(C)(C)C)oc3=O)c(F)cc2s1	0	50	0.32	0	0	50	60
COC(=O)/C=C/CSc1nc2cc(-n3nc(C(C)(C)C)oc3=O)c(F)cc2s1	0	40	7.48	0	0	50	40
CC(C)(C)c1nn(-c2cc3nc(SCC=C(Cl)Cl)sc3cc2F)c(=O)o1	50	60	10.9	40	50	60	70
CCCOC(=O)CSc1nc2cc(-n3nc(C(C)(C)C)oc3=O)c(Br)cc2s1	0	50	3.1	0	0	30	0
CC(C)(C)c1nn(-c2cc3nc(SCC=C(Cl)Cl)sc3cc2Cl)c(=O)o1	0	70	10.2	0	0	40	70
COC(=O)CSc1nc2cc(-n3nc(C(C)(C)C)oc3=O)c(F)cc2s1	0	60	3.99	0	0	0	0
CC(C)(C)c1nn(-c2cc3nc(SCC=C(Cl)Cl)sc3cc2Br)c(=O)o1	–	–	18.6	–	–	–	–
C=CCSc1nc2cc(-n3nc(C(C)(C)C)oc3=O)c(Cl)cc2s1	0	70	3.11	0	0	60	70
CCOC(=O)CSc1nc2cc(-n3nc(C(C)(C)C)oc3=O)c(Br)cc2s1	0	75	6.96	0	0	0	0
CCOC(=O)CCCSc1nc2cc(-n3nc(C(C)(C)C)oc3=O)c(Cl)cc2s1	0	50	2.02	0	0	0	0
CCOC(=O)Sc1nc2cc(-n3nc(C(C)(C)C)oc3=O)c(F)cc2s1	0	0	1.3	0	0	0	0
CC(C)OC(=O)CSc1nc2cc(-n3nc(C(C)(C)C)oc3=O)c(Br)cc2s1	0	75	5.97	0	0	0	0
CCOC(=O)C(C)Sc1nc2cc(-n3nc(C(C)(C)C)oc3=O)c(Br)cc2s1 (centres undefined)	0	70	8.13	0	0	60	0
CCOC(=O)CCSc1nc2cc(-n3nc(C(C)(C)C)oc3=O)c(Br)cc2s1	0	0	1.69	0	0	30	0
COC(=O)Sc1nc2cc(-n3nc(C(C)(C)C)oc3=O)c(F)cc2s1	0	40	0.72	0	0	0	0
COC(=O)CSc1nc2cc(-n3nc(C(C)(C)C)oc3=O)c(Cl)cc2s1	0	70	1.07	0	0	50	0

From ChEMBL document CHEMBL3045650, “Design, synthesis, and 3D-QSAR analysis of novel 1,3,4-oxadiazol-2(3H)-ones as protoporphyrinogen oxidase inhibitors” (J Agric Food Chem, 2010)
